Assays:
CYP2E1 = CYP2E1 (Homo sapiens, UniProt P05181); assay: Inhibitory concentration value against human cytochrome P-450 2E1
Summary of the method: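 Baculovirus-expressed CYP2E1 (co-expressing P450 reductase and cytochrome b5), 5 nM final, with 10 µM Vivid blue substrate in 0.2 M potassium phosphate pH 8.0. Inhibitor at eight levels from 0.02 to 400 µM, or six from 0.14 to 300 µM. Started with an NADPH-generating system, then 40 min at room temperature. O-dealkylated product read by fluorescence (ex 405/em 460 nm). IC50 is the mean of three experiments.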

CYP3A4 = CYP3A4 (Homo sapiens, UniProt P08684); assay: Inhibitory concentration value against human cytochrome P-450 3A4
CYP3A4, sequence (P08684 whole entry): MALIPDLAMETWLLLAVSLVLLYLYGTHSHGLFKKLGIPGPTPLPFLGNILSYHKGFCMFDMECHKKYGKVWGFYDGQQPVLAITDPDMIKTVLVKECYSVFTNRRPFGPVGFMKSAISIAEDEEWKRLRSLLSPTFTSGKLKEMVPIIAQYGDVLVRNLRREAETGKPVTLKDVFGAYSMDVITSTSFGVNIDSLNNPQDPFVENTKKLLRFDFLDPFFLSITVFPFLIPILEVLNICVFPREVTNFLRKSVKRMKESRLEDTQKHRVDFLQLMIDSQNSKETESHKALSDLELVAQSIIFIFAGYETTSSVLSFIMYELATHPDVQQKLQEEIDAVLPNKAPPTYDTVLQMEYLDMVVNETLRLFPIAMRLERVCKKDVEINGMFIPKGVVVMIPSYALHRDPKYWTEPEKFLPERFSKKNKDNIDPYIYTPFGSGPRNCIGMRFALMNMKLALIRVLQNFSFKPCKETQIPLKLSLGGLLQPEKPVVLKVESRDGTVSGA
Summary of the method: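 Human liver microsomes (0.4 mg) in 0.05 M potassium phosphate, pH 7.5, with an NADPH-generating system, DETAPAC and 3 mM MgCl2. Inhibitor at 0.02–400 µM. Started with 0.2 mM testosterone and run 30 min at 37 °C with shaking. Stopped with ethyl acetate, then extracted. 6β-hydroxytestosterone measured by reverse-phase HPLC with UV detection at 254 nm. IC50 values are the mean of at least three determinations ± SD.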

CYP2D6 = CYP2D6 (Homo sapiens, UniProt P10635); assay: Inhibitory concentration value against human cytochrome P-450 2D6
CYP2D6, sequence (P10635 whole entry): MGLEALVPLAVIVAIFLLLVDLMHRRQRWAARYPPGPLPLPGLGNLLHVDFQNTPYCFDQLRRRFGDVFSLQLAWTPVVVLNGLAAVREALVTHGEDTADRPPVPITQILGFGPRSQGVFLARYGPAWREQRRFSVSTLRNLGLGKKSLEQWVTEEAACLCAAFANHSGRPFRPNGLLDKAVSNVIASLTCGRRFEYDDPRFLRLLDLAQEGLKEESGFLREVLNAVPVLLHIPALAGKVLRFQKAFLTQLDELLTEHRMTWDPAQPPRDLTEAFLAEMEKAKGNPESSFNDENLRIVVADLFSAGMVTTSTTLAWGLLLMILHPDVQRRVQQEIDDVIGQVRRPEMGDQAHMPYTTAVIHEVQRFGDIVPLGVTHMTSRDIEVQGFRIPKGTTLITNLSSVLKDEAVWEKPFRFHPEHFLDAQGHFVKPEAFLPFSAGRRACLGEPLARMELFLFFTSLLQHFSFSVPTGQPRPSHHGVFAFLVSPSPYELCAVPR
Summary of the method: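 Baculovirus insect-cell microsomes coexpressing each CYP with reductase and b5, in 0.2 M potassium phosphate pH 8.0. Vivid blue substrate O-dealkylation used 5 µM substrate with 10 nM enzyme for 2B6, 10 µM with 5 nM for 2C19, 10 µM with 10 nM for 2D6, and 10 µM with 5 nM for 2E1. Inhibitor 0.02–400 or 0.14–300 µM. NADPH-generating system, 40 min at room temperature, fluorescence 405/460 nm. IC50 is the mean of three ± SD.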

CYP2E1, sequence (P05181 whole entry): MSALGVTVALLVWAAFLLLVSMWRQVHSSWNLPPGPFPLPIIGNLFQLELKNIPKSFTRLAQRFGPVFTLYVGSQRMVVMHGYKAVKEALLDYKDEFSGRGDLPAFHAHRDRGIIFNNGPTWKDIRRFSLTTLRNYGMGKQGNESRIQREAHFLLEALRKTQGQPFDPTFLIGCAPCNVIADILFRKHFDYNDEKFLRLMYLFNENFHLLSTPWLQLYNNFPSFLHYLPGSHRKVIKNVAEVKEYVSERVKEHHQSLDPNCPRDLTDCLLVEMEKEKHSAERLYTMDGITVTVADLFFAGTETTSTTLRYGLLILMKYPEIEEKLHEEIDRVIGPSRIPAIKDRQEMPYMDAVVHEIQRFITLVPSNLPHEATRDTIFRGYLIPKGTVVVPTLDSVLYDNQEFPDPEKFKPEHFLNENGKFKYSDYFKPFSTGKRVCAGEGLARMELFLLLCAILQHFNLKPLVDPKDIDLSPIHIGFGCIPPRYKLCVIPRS

Structure (SMILES) | IC50 (CYP2E1) | IC50 (CYP3A4) | IC50 (CYP2D6)
O=NCc1ccc(-c2cccnc2)o1 [US8609708, 24] | > 400 µM | > 400 µM | > 400 µM
NCc1ccc(-c2cccnc2)s1 [US8609708, 31] | – | 77.5 µM | 197 µM

— BindingDB's records for doi:10.1021/jm049696n (Human Biomolecular Research Institute, 2005)
